Screening results: PubChem, The Scripps Research Institute Molecular Screening Center
CHRM4 antagonist – blocks acetylcholine activation of human M4 receptor; P08173; CHO-hM4 cells, ACh EC80, Fluo-8 calcium fluorescence; inhibition, % at 3 µM; 0.73% of 360,000 active;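 active means inhibition above its plate's cutoff, the mean inhibition of sample wells plus 3 SD, cut at about 27% in these data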;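 further: 0% = acetylcholine EC80 with DMSO and 100% = DMSO without agonist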
M4 PAM – positive allosteric modulators of human muscarinic M4 receptor; P08173; CHO-K1 hM4/Gqi5, Fluo-8 calcium fluorescence, ACh EC20; 0% = ACh EC20, 100% = maximal ACh; activation, % at 3 µM; 0.4% of 360,000 active; AID 624126;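 active means activation above its plate's cutoff, the mean activation of sample wells plus 3 SD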
CHRM4 agonist – agonists of human muscarinic M4 receptor (CHRM4). P08173. CHO-K1 hM4/Gqi5, Fluo-8 calcium fluorescence; vehicle 0%, full acetylcholine response 100%. activation, % at 3 µM. 0.14% of 360,000 active;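 active means activation above the run mean over all test wells plus 3 SD, cut at about 32% in these data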;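 further: peak over basal fluorescence ratio per well then scaled between controls; 0% = DMSO wells and 100% = acetylcholine at EC100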
M5 PAM – potentiates acetylcholine response at human M5 receptor; activation, % at 3 µM; CHO-K1 hM5, Fluo-8 calcium, ACh EC20 PAM; 0% = ACh EC20, 100% = ACh EC100; 0.3% of 360,000 active; AID 624038; P08912;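 active means activation above the run cutoff, the mean activation of all test compounds plus 3 SD, cut at about 18% in these data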
Target sequence (P08912 whole entry, looked up): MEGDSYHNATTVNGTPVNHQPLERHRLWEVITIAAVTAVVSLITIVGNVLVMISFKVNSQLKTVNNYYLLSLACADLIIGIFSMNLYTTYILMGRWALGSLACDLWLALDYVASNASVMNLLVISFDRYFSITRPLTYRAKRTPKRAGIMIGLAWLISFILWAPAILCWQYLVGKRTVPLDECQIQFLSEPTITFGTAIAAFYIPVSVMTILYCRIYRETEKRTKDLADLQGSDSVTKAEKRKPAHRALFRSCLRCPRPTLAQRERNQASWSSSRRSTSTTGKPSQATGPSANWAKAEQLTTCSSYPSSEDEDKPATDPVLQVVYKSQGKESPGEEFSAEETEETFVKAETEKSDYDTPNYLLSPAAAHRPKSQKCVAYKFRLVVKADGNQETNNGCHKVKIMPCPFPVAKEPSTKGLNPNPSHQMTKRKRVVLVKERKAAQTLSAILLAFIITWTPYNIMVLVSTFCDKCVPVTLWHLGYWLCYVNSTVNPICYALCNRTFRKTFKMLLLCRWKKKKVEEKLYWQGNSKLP
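system = human M5 receptor in CHO-K1 cells | compound = one concentration, 3 µM final (nominal) | schedule = Post-acetylcholine fluorescence recording 140 s | signal = Fluo-8 calcium dye fluorescence, kinetic read | benchmarks = low control EC20 acetylcholine (0%), high control EC100 acetylcholine (100%) | repeats = singlicate, one well per test compound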
M5 ag – CHRM5 agonism in calcium assay; P08912; activation, % at 3 µM; 0.19% of 360,000 active; CHO-K1 hM5 cells, Fluo-8 calcium fluorescence; 0% DMSO wells, 100% maximal acetylcholine response;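 active means activation above the run's mean over test compounds plus 3 SD, cut at about 23% in these data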;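 further: signal is peak over basal fluorescence ratio across the kinetic read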
M5 antag – antagonists of human muscarinic M5 receptor (CHRM5). P08912. CHO-hM5 cells, Fluo-8 calcium fluorescence, ACh EC80. inhibition, % at 3 µM. 0.59% of 360,000 active. AID 624040;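 active means inhibition above a per-plate cutoff, the mean of that plate's test compounds plus 3 SD, cut at about 27% in these data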;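 further: 0% = acetylcholine EC80 with DMSO and 100% = DMSO without agonist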
* hit, by the source's call; ! = not confirmed by another sample. Sampled rows, rich in hits. Any-hit rate of the full collection: about 1.8%.

SMILES	CHRM4 antagonist	M4 PAM	CHRM4 agonist	M5 PAM	M5 ag	M5 antag
CCC(O)C1CCN(C(=O)c2cc(COc3ccc4ncccc4c3)on2)CC1 (stereo unspecified)	21	-15	15	-15	8	35*
O=C(Nc1ccccc1C(=O)N/N=C/c1ccco1)c1ccc(F)cc1	21	36*	1	9	0	-22
Cc1ccc(OCC(O)Cn2c(=N)n(Cc3ccccc3)c3ccccc32)cc1 (stereo unspecified)	12	-24	33*	-7	3	10
CN(Cc1ccccc1)c1nc2c(c(=O)n(C)c(=O)n2C)n1CCCc1ccccc1	27*	-10	3	-16	-5	13
COc1cc(CCC(=O)OCC(=O)Nc2ncc(Cl)cc2Cl)cc(OC)c1OC	6	16	2	1	-1	13
CCC(C)(C)NC(=O)C1CCN(S(=O)(=O)c2cccs2)CC1	2	-9	20	-14	-1	33*
O=C(c1ccco1)N1CCN(Cc2cc(=O)c(OCc3ccc([N+](=O)[O-])cc3)co2)CC1	31*	-7	0	3	-2	7
COc1ccccc1NS(=O)(=O)c1cc(C(=O)NCC(c2ccc(F)cc2)N2CCOCC2)ccc1C (stereo unspecified)	-9	1	1	7	0	-6
Cc1ccc(NC(=O)CCNC(=O)c2ccccc2Cl)cc1S(=O)(=O)N1CCOCC1	2	-2	1	0	-2	8
NS(=O)(=O)c1ccc(N=Nc2c(O)ccc3ccccc23)cc1	-3	-4	1	1	-1	4
OC(c1ccco1)c1nc(-c2cccs2)cs1 (stereo unspecified)	-2	5	1	-1	1	-2
OC(C#CCCN1CCCCC1)(c1ccccc1)C1CCCCC1 (stereo unspecified)	97*	-59	3	-32	-20	98*
O=C1CSC2(C(=O)N3CCCc4cccc2c43)N1c1cccc(C(F)(F)F)c1 (stereo unspecified)	50*	-32	-2	-18	-12	30*
O=C(c1ccccc1)N1CCN(C(=O)c2ccc3c(c2)OCCO3)CC1	7	-5	0	5	3	7
O=C(c1cc(-c2cccnc2)nc2ccccc12)N1CCN(S(=O)(=O)c2cccs2)CC1	-21	-5	19	-23	-1	6
Clc1ccc(-n2ncc3c(NCC4CCCO4)ncnc32)cc1 (stereo unspecified)	37*	-16	2	-2	4	-5
COc1ccc(N=C2S/C(=C\c3ccc(OCC(=O)O)cc3)C(=O)N2CCc2c[nH]c3ccccc23)cc1	-8	-6	2	-11	8	-6
CCOP(=O)(Nc1cccc2oc(=O)c3ccccc3c12)OCC	-4	1	4	1	0	6
CC(O)(C#CCN1CCCCCC1)c1ccccc1 (stereo unspecified)	23	-20	15	-16	-6	26
O=C(Nc1cccc(C(F)(F)F)c1)Nc1ccc2nc([C@@H]3O[C@H](CO)[C@@H](O)[C@H](O)[C@H]3O)[nH]c2c1	-14	3	1	3	1	0
Cc1cc(=O)n2nc(N3CCCC(C(=O)NCCCN4CCc5ccccc5C4)C3)sc2n1 (stereo unspecified)	28*	-11	-2	-8	-7	12
Cc1ccc(S(=O)(=O)Nc2ccc(N3CCCCC3)cc2)cc1	0	0	1	-5	-2	-13
O=[N+]([O-])c1ccc(CSc2nnc(-c3cccnc3)o2)cc1	5	-5	-1	22*	6	-11
Cc1ccc(OCCN2CCN(c3ncnc4sc(C)c(C)c34)CC2)cc1	21	-3	8	-14	4	32*
Cc1ccc(C(C)C)c(OCCCn2ccnc2C)c1	73*	-17	3	-18	-7	91*
SMILES	CHRM4 antagonist	M4 PAM	CHRM4 agonist	M5 PAM	M5 ag	M5 antag
COc1ccc(S(=O)(=O)N2CCC(C(=O)N3CCc4ccccc4C3)CC2)cc1	-2	18	4	-2	1	-8
CC1(C)C2CCC(CN=C(N)CSS(=O)(=O)O)C1C2 (stereo unspecified)	-15	8	1	2	1	5
COc1cc(OC)cc(C(=O)N[C@H](C(=O)Nc2cccc(S(=O)(=O)N3CCCC3)c2)C(C)C)c1	-4	-18	-1	-1	-17	-4
CC1(C(=O)NS(=O)(=O)c2cccs2)CCN1C(=O)CCc1ccc(Cl)cc1Cl (stereo unspecified)	5	2	-1	-5	-1	13
Cc1cc(C)n(-c2nnc(C)n2/N=C/c2cc(Br)ccc2OCc2ccccc2)n1	26*	-11	1	-6	-8	4
CCN(CC)C(=O)c1oc2ccc(S(=O)(=O)N3CC(C)CC(C)C3)cc2c1C (stereo unspecified)	4	-6	11	-12	-2	30*
C[C@@H]1CN([C@@H](C)CO)C(=O)CCCn2nncc2CO[C@H]1CN(C)S(=O)(=O)c1ccc(C#N)cc1	-5	4	0	4	0	-5
CCN1CCN(c2oc(/C=C/c3ccccc3)nc2C#N)CC1	2	-1	1	-24	-19	12
C[C@H](NS(=O)(=O)c1c(Cl)cccc1Cl)C(=O)NNC(=O)COc1ccccc1F	-12	9	1	5	5	-3
COc1ccc(C(=O)NCC(=O)OCC(=O)NC2CCCCCC2)cc1OC	1	-1	1	-2	4	2
O=C(O)C1CCC(=O)N(C2CC2)C1c1ccccc1 (stereo unspecified)	2	0	0	12	2	-9
CCCCNc1c2c3c(cccc3n(C)c1=O)C(=O)c1ccccc1-2	77*	-39	176*	-17	140*	71*
CN(C)c1c([N+](=O)[O-])cc(N2C(=O)C=CC2=O)cc1[N+](=O)[O-]	-15	7	0	3	-5	2
CCOC(=O)/C(C#N)=C/C=C1\C=Cc2ccccc2N1CC	-1	-3	3	-8	2	1
CCOC(=O)c1ccc(CNCc2ccccc2)cc1	40*	-15	1	-12	-7	5
CN(CC(=O)Nc1ccccc1Br)C(=O)CN1CCN(Cc2ccc(Cl)cc2)CC1	9	-5	1	-1	-2	5
Cc1nccn1CCc1n[nH]c(=S)n1Cc1ccccc1	22	-10	0	-15	-11	33*
